Hits are enriched below; roughly 3.1% of the tested compounds scored in any of these assays.
hERG rescue = compounds protecting human hERG from proarrhythmic drug block; activation (rescue from dofetilide block), less the hit threshold, % at 10 µM; CHO-hERG, FluxOR thallium flux, dofetilide IC70 present; Q12809; AID 1511; 310,000 compounds, 0.51% hits;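 active means activation above the mean of controls blocked by dofetilide plus 5 SD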;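 further: thallium influx through hERG after potassium depolarization seen as dye fluorescence rise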
KCNQ1 block = blocks the human KCNQ1 potassium channel; CHO-K1 KCNQ1, FluxOR thallium flux fluorescence; stronger effect = higher value; B-score at 10 µM; 310,000 compounds, 1.3% hits; AID 2642;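 active means compounds whose thallium flux B-score, printed positive for inhibition, exceeds three library SD while starting fluorescence stays within three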;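 further: channel opened by potassium depolarization with thallium stimulus after 20 min compound exposure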
Target sequence (P51787 whole entry, looked up): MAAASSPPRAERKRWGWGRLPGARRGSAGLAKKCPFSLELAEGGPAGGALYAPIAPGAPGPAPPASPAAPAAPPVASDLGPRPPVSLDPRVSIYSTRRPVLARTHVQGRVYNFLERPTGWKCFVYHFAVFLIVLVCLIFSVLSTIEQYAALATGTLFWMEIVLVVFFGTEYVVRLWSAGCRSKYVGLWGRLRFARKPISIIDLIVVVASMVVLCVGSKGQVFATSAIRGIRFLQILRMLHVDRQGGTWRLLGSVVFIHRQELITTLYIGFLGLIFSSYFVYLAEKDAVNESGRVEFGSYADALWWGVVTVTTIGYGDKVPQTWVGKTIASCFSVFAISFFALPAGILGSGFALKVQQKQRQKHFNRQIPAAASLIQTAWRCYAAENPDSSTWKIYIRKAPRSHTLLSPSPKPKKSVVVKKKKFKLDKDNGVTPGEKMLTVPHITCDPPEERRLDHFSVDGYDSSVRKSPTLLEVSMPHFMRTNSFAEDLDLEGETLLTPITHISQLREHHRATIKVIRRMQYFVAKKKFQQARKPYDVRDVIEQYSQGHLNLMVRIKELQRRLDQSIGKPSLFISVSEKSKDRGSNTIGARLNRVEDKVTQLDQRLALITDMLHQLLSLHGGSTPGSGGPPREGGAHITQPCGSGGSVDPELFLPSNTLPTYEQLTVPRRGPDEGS
KCNK3 block = human KCNK3 channel inhibition, primary screen; CHO-KCNK3 thallium flux, FluxOR fluorescence; stronger effect = lower value; O14649; AID 602410; 340,000 compounds, 0.84% hits; B-score at 10 µM;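 active means B-score under library mean minus 4 SD, starting fluorescence ratio at most library mean plus 5 SD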;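 further: more negative B-score means stronger inhibition of thallium flux through KCNK3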
KCNK9 inh = human KCNK9 channel inhibition. B-score at 10 µM. HEK293 KCNK9, FluxOR thallium flux fluorescence; stronger effect = lower value. Q9NPC2. AID 488922. 310,000 compounds, 1.2% hits;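 active means ratio B-score over 3 SD below the library mean, with starting fluorescence within 5 SD of its mean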;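 further: negative B-score means less thallium flux so channel inhibition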
KCNQ1 act = potentiators or activators of human KCNQ1 potassium channel. B-score at 10 µM. AID 2648. P51787. 310,000 compounds, 0.35% hits. CHO-K1 KCNQ1, thallium flux FluxOR fluorescence; stronger effect = higher value;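 active means fluorescence ratio B-score, a plate-corrected score, at least three library SD, with initial intensity B-score within 5 SD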
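Medium – assay buffer, equal DMSO in all wells · Material – CHO-K1 cell line with stable KCNQ1 potassium channel expression · Signal – kinetic FluxOR thallium fluorescence, 10-s 1-Hz baseline, 110-s post-stimulus read · Compound – single concentration per compound, DMSO matched to controls · Schedule – 37 °C overnight plating, 90-min dark dye load, 20-min compound pretreatment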
KCNQ1 block val = confirmation of human KCNQ1 potassium channel inhibitors; shares compounds with KCNQ1 block; KCNQ1 cell line, FluxOR thallium flux fluorescence; inhibition, % at 10 µM; 1,600 compounds, 93% hits; AID 588353;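 active means primary screen active, with duplicate mean exceeding buffer control mean plus 3 SD of buffer wells, cut at about 28% in these data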;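 further: 0% = buffer control ratio and 100% = XE991 inhibitor control ratio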
CHO KCNQ1 ctr = KCNQ1 inhibitor counter-screen hit in parental CHO cells | shares compounds with KCNQ1 block | parental CHO-K1, FluxOR thallium flux fluorescence ratio; stronger effect = lower value; zero means no signal rise above baseline | fluorescence ratio (Tl flux) at 10 µM | 1,600 compounds, 21% hits | AID 588366;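 active means mean of duplicate thallium-flux fluorescence ratios in parental host cells more than 5 SD below the buffer control mean, cut at about 0.38 in these data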;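 further: ratio is peak minus minimum fluorescence divided by baseline fluorescence; actives read low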
KCNQ1 APC inh = confirmation of human KCNQ1 potassium channel inhibitors by electrophysiology; shares compounds with KCNQ1 block; KCNQ1-CHO cells, automated patch clamp current; calls only at 10 µM; 490 compounds, 20% hits; AID 624120;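 active means KCNQ1 current drop exceeding 3 SD of negative control wells, seen in both duplicate runs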;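 further: steady state current during a 2 s step from -80 to +40 mV; negative values mean current inhibition and positive values mean potentiation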
KCNQ2 spec = selectivity of KCNQ1 inhibitors: inhibition of rat KCNQ2 channel; shares compounds with KCNQ1 block; KCNQ2 cells, FluxOR thallium flux fluorescence; inhibition, % at 10 µM; 1,600 compounds, 71% hits;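 active means mean percent inhibition of the KCNQ2 thallium signal more than 5 SD above the buffer-only control wells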;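 further: KCNQ2 expressed in CHO cells; 0% = buffer control wells and 100% = XE-991 inhibitor control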
KCNQ1-KCNE1 inh = KCNQ1 inhibitor that also blocks human KCNQ1/KCNE1 channel; shares compounds with KCNQ1 block; KCNQ1/KCNE1 cells, FluxOR thallium flux fluorescence; inhibition, % at 10 µM; 1,600 compounds, 77% hits; AID 652147;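 active means mean percent inhibition of duplicate wells above the buffer-only control mean plus 3 SD of those controls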;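 further: 0% = buffer only wells and 100% = XE-991 inhibitor control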
KCNK9 inh conf = human KCNK9 inhibitor confirmation. shares compounds with KCNK9 inh. HEK293 KCNK9 cells, FluxOR thallium flux fluorescence. inhibition, % at 10 µM. 4,900 compounds, 43% hits;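 active means thallium signal inhibited by more than 5 SD of the compound-free buffer control wells, on both duplicate plates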;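 further: 0% = assay buffer control wells without compound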
Kir2-1 spec = tests whether KCNK9 modulators also affect mouse Kir2.1; shares compounds with KCNK9 inh; Kir2.1 cells, FluxOR thallium flux fluorescence; inhibition, % at 10 µM; 4,900 compounds, 4% hits;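 active means thallium signal drop more than 5 SD beyond the mean of the no-compound control wells, seen in both duplicate plates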;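 further: signal is fluorescence rise after thallium addition divided by baseline fluorescence; plate controls were assay buffer only for no effect and full block by chlorpromazine control for full effect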
KCNK9 uninduced = non-induced cell nonspecific activity of KCNK9 modulators | shares compounds with KCNK9 inh | non-induced KCNK9-HEK293, FluxOR thallium flux | inhibition, % at 10 µM | 4,900 compounds, 40% hits;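 active means thallium signal drop beyond 5 SD of the untreated control mean, on both duplicate plates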;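 further: plate controls were buffer only IC0 wells for no effect and SID17386958 at its maximal inhibitory level for full effect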
KCNK3 inh conf = confirmation of human KCNK3 two-pore domain potassium channel inhibitors. shares compounds with KCNK3 block. CHO-KCNK3 thallium flux, FluxOR fluorescence; 0% buffer, 100% carvedilol maximal block. ratio percent of control, % at 10 µM. 2,400 compounds, 99% hits;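 active means ratio percent of control, averaged over triplicates, above buffer control mean plus 5 SD, cut at about 64% in these data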;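 further: ratio is the fluorescence rise from min to max over baseline after thallium stimulus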
KCNK3 uninduced = counter-screen for KCNK3 inhibitors: effect in non-induced cells | shares compounds with KCNK3 block | non-induced KCNK3 parental cells, FluxOR thallium flux; stronger effect = lower value | thallium flux ratio (lower = more inhibition) at 10 µM | 2,400 compounds, 40% hits;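 active means thallium flux ratio, averaged over three wells, more than 5 SD below the buffer control mean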;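 further: host cells are CHO cells without KCNK3 induction; ratio is peak minus trough fluorescence over baseline then normalized to buffer controls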
* hit, by the source's call; i = inactive; nt = no result given; + = active, no number.

SMILES	hERG rescue	KCNQ1 block	KCNK3 block	KCNK9 inh	KCNQ1 act	KCNQ1 block val	CHO KCNQ1 ctr	KCNQ1 APC inh	KCNQ2 spec	KCNQ1-KCNE1 inh	KCNK3 inh conf	KCNK3 uninduced	others
CCOc1ccc(N(CC(=O)Nc2ccc(C)c(C)c2)S(=O)(=O)c2c(C)noc2C)cc1	-5	7*	-9.7*	i	i	96*	0.38	i	112%*	143%*	93*	i
O=C(c1cnc(N2CCN(c3ccccn3)CC2)c2ccccc12)N1CCN(c2cccc(Cl)c2)CC1	-3	10*	-9.3*	i	i	102*	0.38*	nt	119%*	130%*	97*	i
CNc1nc(SCc2ccc(C)cc2)nc2c1CCCC2	-9	10*	-11*	i	i	130*	0.44	i	101%*	102%*	134*	0.15*
COc1ccc(-c2csc(N(CC(C)C)C(=O)c3ccco3)n2)cc1	-4	7*	-9.9*	i	i	107*	0.4	+	80%*	139%*	162*	0.073*
O=C(Nc1ccc(Cl)c(Cl)c1)c1ccc(Cn2cc(Cl)cn2)cc1	-7	8*	-12*	i	i	112*	0.43	i	105%*	112%*	109*	i
CCOC(=O)c1c(C)n(-c2ccc(C)cc2)c2ccc(O)c(CN(C)C)c12	-24	6*	-9.8*	i	i	38*	0.48	nt	i	i	117*	0.15*
COc1cc2c(cc1OC)CN(C1CCC(C(C)(C)C)CC1)CC2 (stereo unspecified)	nt	nt	i	nt	nt	nt	nt	nt	nt	nt	nt	nt
C=C[C@H]1CN2CC[C@H]1C[C@H]2[C@H](O)c1ccnc2ccc(OC)cc12	nt	i	i	i	i	nt	nt	nt	nt	nt	nt	nt
Cc1ccc(SCCNC(=S)Nc2ccc(C)cc2C)cc1	0	i	i	i	i	nt	nt	nt	nt	nt	nt	nt	KCNK9 inh conf=i;Kir2-1 spec=i;KCNK9 uninduced=i
CCN(CC)S(=O)(=O)c1cccc(NC(=O)Nc2cccc(C(F)(F)F)c2)c1	-21	11*	i	i	i	158*	0.3*	nt	121%*	127%*	nt	nt	KCNK9 inh conf=i;Kir2-1 spec=i;KCNK9 uninduced=i
CC(C)OC(=O)NCCOC(=O)Nc1ccc(Cl)c(Cl)c1	-23	10*	-11*	-8.1*	i	80*	0.42	nt	119%*	i	105*	i
O=C(NCCSCc1ccco1)Nc1cc(Cl)cc(Cl)c1	-19	8*	-13*	-8.2*	i	134*	0.42	i	i	91%*	100*	i	KCNK9 inh conf=68%*;Kir2-1 spec=i;KCNK9 uninduced=32%*
c1ccc(N2CCN(c3nc(NCc4ccco4)c4ccccc4n3)CC2)cc1	-26	12*	-12*	i	i	144*	0.35*	nt	114%*	192%*	140*	0.11*
Cc1ccc(Cl)cc1N1CCN(C(=S)NCCc2ccccc2)CC1	-14	12*	-11*	i	i	111*	0.4	i	117%*	108%*	128*	0.15*
O=C(Nc1ccc(Br)cc1)Nc1ccccc1Cl	-8	7*	-8.7*	-6.7*	i	34*	0.52	nt	i	i	86*	i
CC(C)C(NC(=O)c1ccccc1)C(=O)OCc1cc([N+](=O)[O-])cc2c1OCOC2 (stereo unspecified)	-8	i	i	i	i	nt	nt	nt	nt	nt	nt	nt
Cc1[nH][nH]c(=O)c1C(c1c(C)[nH][nH]c1=O)c1cn(Cc2ccccc2Cl)c2ccccc12	-14	i	i	i	i	nt	nt	nt	nt	nt	nt	nt	KCNK9 inh conf=i;Kir2-1 spec=i;KCNK9 uninduced=i
CCCOc1ccc(C(=O)NCC(C)(C)N2CCOCC2)cc1	-13	i	i	i	i	nt	nt	nt	nt	nt	nt	nt
CC(C)OCCCNc1nc(-c2ccccc2)nc2ccccc12	-24	7*	-10*	i	i	88*	0.48	i	117%*	152%*	123*	i
COc1ccc(CCNC(C(=O)Nc2cc(C)cc(C)c2)c2ccccc2)cc1 (stereo unspecified)	-16	12*	-14*	i	i	88*	0.37*	nt	122%*	144%*	118*	0.14*
Cc1ccc2c(c1)N(S(=O)(=O)c1cc(-c3onc(C)c3C)ccc1C)CCO2	-10	7*	-11*	-7.5*	i	77*	0.35*	nt	106%*	93%*	106*	i
O=C(/C=C/c1cccc(Cl)c1Cl)OCC(=O)N1CCOCC1	nt	nt	i	nt	nt	nt	nt	nt	nt	nt	nt	nt
CCCCn1c(N)c(N(CCOC)C(=O)c2cc(-c3ccc(OC)cc3)nc3ccccc23)c(=O)[nH]c1=O	-13	i	i	i	i	nt	nt	nt	nt	nt	nt	nt
Cc1cccc2sc(NNC(=O)c3cc(=O)c4ccccc4o3)nc12	-16	i	i	i	i	nt	nt	nt	nt	nt	nt	nt	KCNK9 inh conf=i;Kir2-1 spec=i;KCNK9 uninduced=i
CCCCNC(=O)c1onc(CSc2ccc(C(C)C)cc2)c1C(=O)O	-13	i	i	i	i	nt	nt	nt	nt	nt	nt	nt	KCNK9 inh conf=i;Kir2-1 spec=i;KCNK9 uninduced=i
O=C(O)C1CSC(CCc2ccccc2)N1 (stereo unspecified)	-2	i	i	i	i	nt	nt	nt	nt	nt	nt	nt
Cc1cc(C)c2nc(NNC(=O)c3ccc(S(=O)(=O)N4CCCC(C)C4)cc3)sc2c1 (stereo unspecified)	-12	i	i	i	i	nt	nt	nt	nt	nt	nt	nt	KCNK9 inh conf=i;Kir2-1 spec=i;KCNK9 uninduced=i
COc1ccc(OC)c(N2C(=O)CC(Cc3cc(C)cc(C)c3)C2=O)c1 (stereo unspecified)	-6	i	i	i	i	nt	nt	nt	nt	nt	nt	nt

Screening results: PubChem BioAssay, Johns Hopkins Ion Channel Center
